The compounds below were run against Cannabinoid receptor 1 (Rattus norvegicus, UniProt P20272) (assay: Displacement of [3H]CP-55940 from CB1 receptor in Sprague-Dawley rat cerebellar membrane).
Parameters: species or system Cerebellum
In short: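 Membranes came from cerebella of male Sprague Dawley rats (200–300 g), homogenized in TME buffer (50 mM Tris–HCl, 1 mM EDTA, 3 mM MgCl2, pH 7.4) and spun at 48,000g for 30 min at 4 °C. They were incubated 1 h at 30 °C in TME with 0.5% fatty-acid-free BSA, then filtered on PEI-soaked GF/B, washed and counted by scintillation. IC50 values are from single determinations.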

Sequence of Cannabinoid receptor 1 (P20272 whole entry): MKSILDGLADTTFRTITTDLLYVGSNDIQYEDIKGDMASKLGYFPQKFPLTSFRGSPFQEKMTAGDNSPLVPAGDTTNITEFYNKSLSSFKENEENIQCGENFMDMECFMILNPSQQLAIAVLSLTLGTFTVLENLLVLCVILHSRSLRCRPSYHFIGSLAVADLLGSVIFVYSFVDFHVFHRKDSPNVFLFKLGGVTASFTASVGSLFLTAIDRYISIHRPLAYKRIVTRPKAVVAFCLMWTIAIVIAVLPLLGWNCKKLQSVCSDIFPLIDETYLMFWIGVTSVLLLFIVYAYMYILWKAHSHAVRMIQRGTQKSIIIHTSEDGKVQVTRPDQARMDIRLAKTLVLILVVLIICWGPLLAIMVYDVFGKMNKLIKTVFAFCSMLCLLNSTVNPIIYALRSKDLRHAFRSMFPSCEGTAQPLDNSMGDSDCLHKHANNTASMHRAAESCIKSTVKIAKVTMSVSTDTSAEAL

| Structure (SMILES) | IC50 |
| --- | --- |
| CCN1CCN(C(=O)c2nn(-c3ccccc3Cl)c(-c3ccc(Br)cc3)c2Cn2cncn2)CC1 | 303 nM |
| CCC(C)(C)NC(=O)c1nn(-c2ccccc2Cl)c(-c2ccc(Br)cc2)c1Cn1cncn1 | 8.99 nM |
| O=C(c1nn(-c2ccc(Cl)cc2Cl)c(-c2ccc(Br)cc2)c1Cn1cncn1)N1CCN(c2ncccn2)CC1 | 27.7 nM |
| O=C(NNC(=O)C1(C(F)(F)F)CC1)c1nn(-c2ccc(Cl)cc2Cl)c(-c2ccc(Cl)cc2)c1Cn1cncn1 | 126 nM |
| CN1CCN(C(=O)c2nn(-c3ccc(Cl)cc3Cl)c(-c3ccc(Cl)cc3)c2Cn2cncn2)CC1 | 1420 nM |
| O=C(NC1(C(F)(F)F)CCC1)c1nn(-c2ccccc2Cl)c(-c2ccc(Br)cc2)c1Cn1cncn1 | 7.48 nM |
| O=C(NC1CCCCCC1)c1nn(-c2ccccc2Cl)c(-c2ccc(Cl)cc2)c1Cn1cncn1 | 9.7 nM |
| O=C(c1nn(-c2ccc(Cl)cc2Cl)c(-c2ccc(Br)cc2)c1Cn1cncn1)N1CCN(c2cccc(Cl)c2Cl)CC1 | 5.74 nM |
| C[C@H]1CCCC[C@@H]1NC(=O)c1nn(-c2ccc(Cl)cc2Cl)c(-c2ccc(Cl)cc2)c1Cn1cncn1 | 12.9 nM |
| CC(NC(=O)c1nn(-c2ccccc2Cl)c(-c2ccc(Cl)cc2)c1Cn1cncn1)C(C)(C)C (centres undefined) | 6.22 nM |
| O=C(c1nn(-c2ccccc2Cl)c(-c2ccc(Br)cc2)c1Cn1cncn1)N1CCN(c2ncccn2)CC1 | 22.3 nM |
| O=C(NCc1ccccn1)c1nn(-c2ccc(Cl)cc2Cl)c(-c2ccc(Cl)cc2)c1Cn1cncn1 | 74.8 nM |
| O=C(c1nn(-c2ccc(Cl)cc2Cl)c(-c2ccc(Br)cc2)c1Cn1cncn1)N1CCN(c2ccccc2)CC1 | 12.5 nM |
| O=C(NNC(=O)C1(c2ccc(Cl)cc2)CC1)c1nn(-c2ccc(Cl)cc2Cl)c(-c2ccc(Cl)cc2)c1Cn1cncn1 | 44.5 nM |
| CCN1CCCC1CNC(=O)c1nn(-c2ccc(Cl)cc2Cl)c(-c2ccc(Cl)cc2)c1Cn1cncn1 (centres undefined) | 4020 nM |
| O=C(NC1(C(F)(F)F)CC1)c1nn(-c2ccccc2Cl)c(-c2ccc(Br)cc2)c1Cn1cncn1 | 9.15 nM |
| O=C(NCc1ccccc1)c1nn(-c2ccc(Cl)cc2Cl)c(-c2ccc(Br)cc2)c1Cn1cncn1 | 13 nM |
| O=C(c1nn(-c2ccc(Cl)cc2Cl)c(-c2ccc(Br)cc2)c1Cn1cncn1)N1CCN(c2cccc(Cl)c2)CC1 | 7.22 nM |
| CCC(C)(C)NC(=O)c1nn(-c2ccc(Cl)cc2Cl)c(-c2ccc(Cl)cc2)c1Cn1cncn1 | 3.01 nM |
| CCNC1(C(N)=O)CCN(C(=O)c2nn(-c3ccc(Cl)cc3Cl)c(-c3ccc(Cl)cc3)c2Cn2cncn2)CC1 | 878 nM |
| O=C(NN1CCCCCC1)c1nn(-c2ccc(Cl)cc2Cl)c(-c2ccc(Br)cc2)c1Cn1cncn1 | 8.23 nM |

| Structure (SMILES) | IC50 |
| --- | --- |
| O=C(NCC1CCCCC1)c1nn(-c2ccccc2Cl)c(-c2ccc(Cl)cc2)c1Cn1cncn1 | 12.2 nM |
| O=C(NC1CCCCC1)c1nn(-c2ccccc2Cl)c(-c2ccc(Cl)cc2)c1Cn1cncn1 | 6.6 nM |
| CC(C)(C)NC(=O)c1nn(-c2ccccc2Cl)c(-c2ccc(Br)cc2)c1Cn1cncn1 | 7.9 nM |
| O=C(c1nn(-c2ccccc2Cl)c(-c2ccc(Br)cc2)c1Cn1cncn1)N1CCN(c2ccccc2)CC1 | 8.01 nM |
| O=C(c1nn(-c2ccc(Cl)cc2Cl)c(-c2ccc(Cl)cc2)c1Cn1cncn1)N1CCN(c2ccccc2)CC1 | 8.88 nM |
| CC(NC(=O)c1nn(-c2ccc(Cl)cc2Cl)c(-c2ccc(Cl)cc2)c1Cn1cncn1)C(C)(C)C (centres undefined) | 8.44 nM |
| O=C(NC1(c2ccc(Cl)cc2)CC1)c1nn(-c2ccccc2Cl)c(-c2ccc(Cl)cc2)c1Cn1cncn1 | 9.03 nM |
| O=C(c1nn(-c2ccc(Cl)cc2Cl)c(-c2ccc(Cl)cc2)c1Cn1cncn1)N1CCN(c2cccc(Cl)c2)CC1 | 7.33 nM |
| O=C(NC1(c2ccccc2)CC1)c1nn(-c2ccccc2Cl)c(-c2ccc(Cl)cc2)c1Cn1cncn1 | 5.81 nM |
| CCC(C)(C)NC(=O)c1nn(-c2ccccc2Cl)c(-c2ccc(Cl)cc2)c1Cn1cncn1 | 11.9 nM |
| O=C(c1nn(-c2ccc(Cl)cc2Cl)c(-c2ccc(Cl)cc2)c1Cn1cncn1)N1CCN(c2ncccn2)CC1 | 56 nM |
| CC(C)(NC(=O)c1nn(-c2ccccc2Cl)c(-c2ccc(Cl)cc2)c1Cn1cncn1)c1ccc(Cl)cc1 | 7.7 nM |
| O=C(c1nn(-c2ccccc2Cl)c(-c2ccc(Cl)cc2)c1Cn1cncn1)N1CCN(c2ccccc2)CC1 | 11.5 nM |
| O=C(NCc1ccccc1)c1nn(-c2ccccc2Cl)c(-c2ccc(Cl)cc2)c1Cn1cncn1 | 14.1 nM |
| O=C(N[C@H]1CCCC[C@@H]1O)c1nn(-c2ccc(Cl)cc2Cl)c(-c2ccc(Cl)cc2)c1Cn1cncn1 | 60.7 nM |
| O=C(NC1CCCC1)c1nn(-c2ccc(Cl)cc2Cl)c(-c2ccc(Cl)cc2)c1Cn1cncn1 | 6.9 nM |
| C[C@H]1CC[C@H](NC(=O)c2nn(-c3ccc(Cl)cc3Cl)c(-c3ccc(Cl)cc3)c2Cn2cncn2)CC1 | 14.2 nM |
| CN1CCN(C(=O)c2nn(-c3ccc(Cl)cc3Cl)c(-c3ccc(Br)cc3)c2Cn2cncn2)CC1 | 1340 nM |
| CN1CCN(C(=O)c2nn(-c3ccccc3Cl)c(-c3ccc(Br)cc3)c2Cn2cncn2)CC1 | 901 nM |
| O=C(NCc1ccccc1)c1nn(-c2ccc(Cl)cc2Cl)c(-c2ccc(Cl)cc2)c1Cn1cncn1 | 19.2 nM |

The remaining lines, values ahead:

| IC50 | Structure (SMILES) |
| --- | --- |
| 2.9 nM | CC(C)(C)NC(=O)c1nn(-c2ccc(Cl)cc2Cl)c(-c2ccc(Br)cc2)c1Cn1cncn1 |
| 5.11 nM | O=C(NN1CCCCC1)c1nn(-c2ccc(Cl)cc2Cl)c(-c2ccc(Br)cc2)c1Cn1cncn1 |
| 5.09 nM | O=C(NC1(c2ccc(Cl)cc2)CC1)c1nn(-c2ccc(Cl)cc2Cl)c(-c2ccc(Cl)cc2)c1Cn1cncn1 |
| 5.5 nM | O=C(c1nn(-c2ccc(Cl)cc2Cl)c(-c2ccc(Cl)cc2)c1Cn1cncn1)N1CCN(c2cccc(Cl)c2Cl)CC1 |
| 4.5 nM | O=C(NC1(C(F)(F)F)CC1)c1nn(-c2ccc(Cl)cc2Cl)c(-c2ccc(Cl)cc2)c1Cn1cncn1 |
| 4.67 nM | O=C(NC1(C(F)(F)F)CCC1)c1nn(-c2ccc(Cl)cc2Cl)c(-c2ccc(Cl)cc2)c1Cn1cncn1 |
| 3.33 nM | CC(C)(NC(=O)c1nn(-c2ccc(Cl)cc2Cl)c(-c2ccc(Cl)cc2)c1Cn1cncn1)c1ccc(Cl)cc1 |
| 4.75 nM | O=C(NC1(C(F)(F)F)CC1)c1nn(-c2ccccc2Cl)c(-c2ccc(Cl)cc2)c1Cn1cncn1 |
| 2.8 nM | O=C(NC1(c2ccc(Cl)cc2)CC1)c1nn(-c2ccc(Cl)cc2Cl)c(-c2ccc(Br)cc2)c1Cn1cncn1 |
| 3.77 nM | O=C(NC1CCCCC1)c1nn(-c2ccc(Cl)cc2Cl)c(-c2ccc(Cl)cc2)c1Cn1cncn1 |
| 2.6 nM | CC(NC(=O)c1nn(-c2ccc(Cl)cc2Cl)c(-c2ccc(Cl)cc2)c1Cn1cncn1)c1ccc(Br)cc1 (centres undefined) |
| 2.99 nM | CC(C)(NC(=O)c1nn(-c2ccc(Cl)cc2Cl)c(-c2ccc(Br)cc2)c1Cn1cncn1)c1ccc(Cl)cc1 |
| 4.38 nM | O=C(NC1CCCCC1)c1nn(-c2ccc(Cl)cc2Cl)c(-c2ccc(Br)cc2)c1Cn1cncn1 |
| 3.8 nM | Cc1cccc(N2CCN(C(=O)c3nn(-c4ccc(Cl)cc4Cl)c(-c4ccc(Br)cc4)c3Cn3cncn3)CC2)c1C |
| 4.08 nM | O=C(c1nn(-c2ccccc2Cl)c(-c2ccc(Cl)cc2)c1Cn1cncn1)N1CCN(c2cccc(Cl)c2)CC1 |
| 3.87 nM | O=C(NC1(C(F)(F)F)CCC1)c1nn(-c2ccc(Cl)cc2Cl)c(-c2ccc(Br)cc2)c1Cn1cncn1 |
| 4.1 nM | CC(NC(=O)c1nn(-c2ccc(Cl)cc2Cl)c(-c2ccc(Br)cc2)c1Cn1cncn1)C(C)(C)C (centres undefined) |
| 5.14 nM | O=C(NC1(C(F)(F)F)CCC1)c1nn(-c2ccccc2Cl)c(-c2ccc(Cl)cc2)c1Cn1cncn1 |

Reference: ChEMBL document CHEMBL1159084, “Synthesis and structure-activity relationship of 1,2,4-triazole-containing diarylpyrazolyl carboxamide as CB1 cannabinoid receptor-ligand” (Bioorg Med Chem, 2010)
